# This is a sample that favours compounds with a hit; in the whole collection about 1.8% have one here.
# NPY1 pot ag: potentiates or activates human NPY-Y1 receptor; P25929; NPY-Y1 expressing cells, potentiator/agonist activation; activation, % at 3.6 µM; 220,000 compounds, 0.37% hits; in the data active means activation above about 33%, passing the limit was not always enough;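 further: cells stimulated with NPY at EC10 then isoproterenol at EC100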
# NPY-Y2 antag: NPY-Y2 (human) receptor antagonism | P49146 | NPY-Y2 expressing cells, antagonist mode | inhibition, % at 2.7 µM | 140,000 compounds, 0.99% hits | AID 793; in the data active means inhibition above about 17%
# Target sequence (P49146 whole entry, looked up): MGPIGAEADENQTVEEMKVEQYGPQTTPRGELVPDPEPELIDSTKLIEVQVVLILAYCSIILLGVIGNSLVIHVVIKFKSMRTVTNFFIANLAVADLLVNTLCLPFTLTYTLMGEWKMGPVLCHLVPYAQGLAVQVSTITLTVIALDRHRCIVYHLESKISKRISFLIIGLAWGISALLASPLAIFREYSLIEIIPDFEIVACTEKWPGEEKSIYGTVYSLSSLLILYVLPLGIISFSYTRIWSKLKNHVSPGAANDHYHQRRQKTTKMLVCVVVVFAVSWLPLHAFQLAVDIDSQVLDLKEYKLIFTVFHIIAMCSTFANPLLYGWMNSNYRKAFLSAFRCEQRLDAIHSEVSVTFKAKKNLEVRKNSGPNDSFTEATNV
# NPY2 pot ag: potentiators or agonists of human neuropeptide Y receptor Y2; 220,000 compounds, 0.45% hits; P49146; cells expressing NPY-Y2, potentiator/agonist read-out; activation, % at 3.6 µM; AID 1359; in the data active means activation above about 27%;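 further: cells stimulated with NPY near EC25 plus isoproterenol at EC100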
# NPY-Y1 antag: NPY-Y1 (human) receptor antagonism; P25929; HEK293-CNG Y1 cells, membrane potential fluorescence; NPY at EC95, then isoproterenol; inhibition, % at 3.6 µM; 200,000 compounds, 1% hits;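 active means inhibition above the campaign mean inhibition of all tested compounds plus 3 SD, cut at about 20% in these data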
#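 Assay system: HEK293 Y1/CNG channel cell line; Doses: single compound dose of 3.6 µM, 0.4% DMSO; Timing: dye 3 h, compound 60 min room temperature, stimulation 45 min; Technique: Membrane-potential fluorescent dye readout; Measure: % inhibition of NPY effect.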
# NPY-Y2 confirm: human NPY-Y2 potentiation or agonism, confirmation. 450 compounds, 20% hits. shares compounds with NPY2 pot ag. activation, % at 3.6 µM. AID 1539. cell-based NPY-Y2 potentiator/agonist assay; in the data active means activation above about 33%
# NPY-Y1 counter: NPY-Y1 potentiation or agonism as NPY-Y2 counter-screen | shares compounds with NPY2 pot ag | activation, % at 3.6 µM | Y1 HEK293-CNG cells, membrane potential fluorescence | 450 compounds, 20% hits; in the data active means activation above about 45%;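 further: cells stimulated with submaximal NPY then isoproterenol with phosphodiesterase inhibitor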
# NPY-Y1 ag 2: activates human NPY-Y1, counter-screen for NPY-Y2 potentiators. activation, % at 3.6 µM. HEK293 Y1-CNGC, membrane potential fluorescence, agonism. shares compounds with NPY2 pot ag. 450 compounds, 37% hits;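 active means activation above the mean of DMSO-only control wells plus 3 SD, cut at about 18% in these data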;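 further: cells stimulated with 1 µM isoproterenol plus the PDE inhibitor Ro 20-1724; Y1 agonists lower the membrane potential dye signal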
# CNGC inhibitor: cyclic nucleotide gated channel inhibition as counter-screen. HEK293-CNG parental, isoproterenol cAMP, membrane potential fluorescence. 450 compounds, 32% hits. shares compounds with NPY2 pot ag. inhibition, % at 3.6 µM. AID 1703;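 active means inhibition above the control-well mean plus 3 SD of those wells, cut at about 22% in these data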
# Y2 agonist ctr: NPY-Y2 agonism, counter-screen for Y2 potentiators; shares compounds with NPY2 pot ag; HEK293 Y2/CNGC cells, membrane potential fluorescence, agonist mode; activation, % at 3.6 µM; 450 compounds, 56% hits; AID 1710;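 active means activation above the mean of solvent-only control wells plus 3 SD, cut at about 10% in these data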;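 further: cells stimulated by isoproterenol with no NPY added so direct agonism is tested; agonism lowers probe fluorescence through less cAMP and CNG channel opening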
# A number is an active result; - = inactive; . = no result shown.
SMILES,NPY1 pot ag,NPY-Y2 antag,NPY2 pot ag,NPY-Y1 antag,NPY-Y2 confirm,NPY-Y1 counter,NPY-Y1 ag 2,CNGC inhibitor,Y2 agonist ctr
COc1ccc(Cl)cc1NS(=O)(=O)c1cc(Cl)ccc1OC,-,-,33.2,-,-,-,28.7,25.6,31.6
O=[N+]([O-])c1ccccc1-c1cc(-c2cc(Cl)ccc2O)n[nH]1,-,-,31.1,-,49.6,59.4,52.0,54.1,60.4
CCN1C(=O)/C(=C\c2nc3ccccc3c(=O)n2-c2ccccc2)c2ccccc21,-,-,-,-,.,.,.,.,.
COc1ccc(NS(=O)(=O)c2ccc(NC(=O)c3ccc(CN4CCOCC4)cc3)cc2)cc1,-,.,24.1,-,-,-,-,-,-
CN(C)c1ccc(/C=C(/NC(=O)c2ccccc2)C(=O)N/N=C/c2ccc([N+](=O)[O-])c(O)c2)cc1,-,-,33.0,-,33.9,-,34.8,25.8,27.3
O=C(N/N=C/C1CC2C=CC1C2)c1ccccc1O (stereo unspecified),-,.,-,.,.,.,.,.,.
CCN(CC)C(=O)CSc1nnc([C@@H](N)C(C)C)o1,-,.,-,.,.,.,.,.,.
C=CCOCCN(CC)CC,-,.,-,.,.,.,.,.,.
Nc1nnc(CC(=O)Nc2ccccc2)s1,-,.,47.1,.,-,-,-,-,-
Nc1nc(N2CCCCC2)nc2ccccc12,-,-,54.5,-,71.5,79.2,43.6,40.1,71.6
O=C(CCl)N=c1sccn1Cc1cccc2ccccc12,-,.,26.8,-,-,-,-,-,-
Cc1nc2ccc(S(=O)(=O)NC(C(=O)Nc3nc4ccc(Cl)cc4s3)C(C)C)cc2s1 (stereo unspecified),-,-,30.3,-,-,-,-,-,-
Cc1ccc(S(=O)(=O)N2CCCN(S(=O)(=O)c3ccc(C)cc3)CC2)cc1,-,-,-,-,.,.,.,.,.
COC(=O)Cn1c2ccc(F)cc2c2nc(C)sc21,-,-,-,-,.,.,.,.,.
Cc1ccc(C(OCCN(C)C)c2cccc(C(F)(F)F)c2)cc1 (stereo unspecified),-,-,-,-,.,.,.,.,.
C#CCSc1nc(N)c2c(n1)OC(N)=C(C#N)C2c1cccnc1 (stereo unspecified),-,.,58.1,-,-,-,-,-,-
CCCn1nnc(NC(=O)C(c2ccccc2)c2ccccc2)n1,-,-,-,-,.,.,.,.,.
COc1cc(CN2CCCC(C(=O)c3ccc4c5c(cccc35)CC4)C2)cc(OC)c1O (stereo unspecified),-,.,-,-,.,.,.,.,.
O=C1C(Cl)=C(Nc2ccc(O)cc2)C(=O)c2ccccc21,-,.,36.5,.,-,-,-,29.4,32.6
COc1ccccc1NS(=O)(=O)c1cccc(-n2c(O)c(C=Nc3ccccc3C(=O)O)c3ccccc3c2=O)c1,-,.,45.0,.,-,-,34.3,-,30.1
CN(C)C(CN=C1NS(=O)(=O)c2ccccc21)c1ccco1 (stereo unspecified),-,.,50.5,-,-,-,-,-,-
Cn1ccnc1C1CCCCN1Cc1nc(Cc2cccc(C(F)(F)F)c2)no1 (stereo unspecified),-,.,-,-,.,.,.,.,.
COc1cccc(CN2CCN(S(=O)(=O)c3ccc(Br)cc3)CC2)c1,-,-,-,-,.,.,.,.,.
CCc1ccc(OCC(O)CN2CCC(CN3C(=O)c4cccc5cccc(c45)C3=O)CC2)cc1 (stereo unspecified),-,-,-,-,.,.,.,.,.
COc1ccc(Cn2c(O)c(C=Nc3ccccc3C(=O)O)c3ccccc3c2=O)cc1,-,.,54.1,.,-,-,28.4,-,27.1
C=CCn1c(CCc2cc(C(C)(C)C)c(O)c(C(C)(C)C)c2)n[nH]c1=S,-,.,-,-,.,.,.,.,.
O=C(CSc1nnc(SCc2cccc3ccccc23)s1)N=Nc1c(O)[nH]c2ccccc12,-,-,-,-,.,.,.,.,.

# Source: PubChem BioAssay (The Scripps Research Institute Molecular Screening Center)
